In one data set the test system is S. aureus (ATCC12608). The data set can be described thus: Characterization of cell wall inhibition by SEM. The class given is cell-based, Staphylococcus aureus. The settings on record: S. aureus treated 12 h at drug/bacteria ratio equivalent to MIC determination. In outline: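 S. aureus ATCC12608 was treated with the test compound, with PBS, free vancomycin and the unconjugated polypeptide as comparators. Cell wall morphology was then examined by scanning electron microscopy.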

Data set [1] deals with kidney of MRSA-infected mice. The data set can be described thus: Kidney histology analysis. The class given is in vivo, mice (CD1-IGS). Particulars: 72 h after infection (Figure 5e). Put shortly:
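Mice were infected with MRSA USA100 (2 × 10^7 CFU) by tail-vein injection at 0 h. They received intraperitoneal PBS, vancomycin (100 mg/kg), test compound (72 mg/kg) or unconjugated polypeptide (50 mg/kg, molar equivalent) at 24 and 36 h. Mice were sacrificed at 72 h, and kidneys were H&E-stained for granulomatous foci, immune-cell infiltration and tubular necrosis.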

For another data set, the system named is MRSA (USA100). In words: Antimicrobial activity against extracellular bacteria. In kind it is cell-based, methicillin-resistant Staphylococcus aureus. The settings on record: Staphylococcus aureus, MRSA|USA100, 18 h, read-out: extracellular MIC, MRSA.
For another data set, the system named is VRE (ATCC51858). The data set is described as above. The class given is cell-based, vancomycin-resistant enterococci. The settings on record: Enterococcus, 18 h, read-out: extracellular MIC, VRE.
The test system of data set [2] is bacteria exposed to subinhibitory concentrations. In words: Resistance test by serial passage. The class given is cell-based.
The conditions of data set [3]: by previous studies; cited from earlier work.
A further data set has as its system RAW 264.7 macrophages. In words: MTT cell viability assay. In kind it is cell-based. Particulars: Mus musculus, RAW264.7, 24 h, read-out: IC50, RAW. For orientation: Tetrazolium dyes change colour on reduction, which living cells bring about.

pIC50: −log10 of the molar value. Values after ≈ are worked out from the molar mass of the structure shown. Where only a bound is given, the exact number is not on record here.

The term MIC denotes the least concentration at which growth counts as inhibited. A word on the pIC50: it is −log10 of the IC50, conventionally taken in molar units. On to `CN[C@H](CC(C)C)C(=O)N[C@H]1C(=O)N[C@@H](CC(N)=O)C(=O)N[C@H]2C(=O)N[C@H]3C(=O)N[C@H](C(=O)N[C@H](C(=O)O)c4cc(O)cc(O)c4-c4cc3ccc4O)[C@H](O)c3ccc(c(Cl)c3)Oc3cc2cc(c3O[C@@H]2O[C@H](CO)[C@@H](O)[C@H](O)[C@H]2O[C@H]2C[C@](C)(N)[C@H](O)[C@H](C)O2)Oc2ccc(cc2Cl)[C@H]1O` [Van, vancomycin], for which the “cell wall appearance by SEM” value in the data set with S. aureus (ATCC12608) is reported as “damaged bacterial cell wall”. The “granulomatous foci in kidney (H&E)” value in data set [1] was “almost no granulomatous foci”. The MIC in the data set with MRSA (USA100) was 0.69 µM (≈ 1 µg/mL); with VRE (ATCC51858), 176 µM (≈ 255 µg/mL). For the same compound, the “resistance induction, change in MIC” value is on record as “tripling” in data set [2] (over/after 20 passages at subinhibitory concentration) and “MIC doubling” in data set [2] (within 5 passages at subinhibitory concentration). In addition, the “serum Cmax” value in data set [3] was about 50 µg/mL. For the same compound, the negative-log IC50 (pIC50) with RAW 264.7 macrophages was under 3.15.

Values taken from paper PMC7760462 (ACS Central Science, 2020).
